Results as given in publication PMC11559620 (Science Advances, 2024).
Numbering of substitutions follows the chain as printed. Names may count otherwise. “Also recorded” adds a separate entry of the source. Like-named read-outs stand apart in the source and are kept apart here. Blank lines part the entries; values can stand above or below the molecule they belong to. Ends that are not written are not given here.

How the values were obtained:
CML18 [1] = molecular target: T1, CML18 (Arabidopsis thaliana, UniProt Q9M8U1); assay: Isothermal titration calorimetry, CBD peptide; assay type: binding
T1 sequence (Q9M8U1 1-165): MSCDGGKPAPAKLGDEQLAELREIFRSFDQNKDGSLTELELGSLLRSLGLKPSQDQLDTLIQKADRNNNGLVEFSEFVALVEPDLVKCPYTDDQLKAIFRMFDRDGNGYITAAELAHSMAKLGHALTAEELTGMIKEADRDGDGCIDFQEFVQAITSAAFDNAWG
Outline: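 ITC at 25°C: 200 μM CML18 was titrated into 20 μM CBD peptide in 2-μl injections at 150-s intervals, stirred at 750 rpm, in buffer C (pH 6.3) or D (pH 8.3), with 18 μM EGTA or 180 μM Ca2+. Heats from ligand-into-buffer controls were subtracted. Two titrations were run for each of two independent protein preparations.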

CML18 [2] = molecular target: T1, CML18; assay: Far-UV circular dichroism of CML18:CML-BD complex; assay type: binding
Outline: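 Far-UV CD (320–202 nm, 20°C, 1.0-mm quartz cuvette) of decalcified CML18, the synthetic CBD peptide, and a 1:1 protein:peptide mixture, each at pH 6.3 and 8.3. The spectrum expected for non-interacting samples was calculated as the sum of the two individual spectra and compared with the mixture.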

NHX1 [3] = assay: Yeast two-hybrid assay, CMD1 with NHX1; assay type: cell-based, Arabidopsis; conditions: fig. S1A
CML18 [4] = assay: Yeast two-hybrid assay, interaction with CML18; assay type: cell-based, Arabidopsis; conditions: C-terminal cytosolic fragments; selective YNB media
Outline: (§1)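 Strain AH109 was cotransformed with NHX C-terminal fragments in pGBKT7 (GAL4 BD) and CML17 or CML18 in pGADT7 (GAL4 AD), selected on YNB-Trp-Leu. Cultures were grown at 28°C to saturation (OD600 ~2), then 5-μl drops of 10-fold dilutions were spotted on YNB-Trp-Leu, -His-Trp-Leu and -Ade-Trp-Leu. Plates were incubated at 28°C for 3–4 days. p53/pSV40 served as positive control, empty vectors as negative.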

AXT3K strain [5] = assay: Complementation assay, hygromycin B resistance of yeast AXT3K; assay type: cell-based, Saccharomyces cerevisiae
AXT3K strain [6] = assay: Growth of AXT3K in pH-buffered liquid media with hygromycin B; assay type: cell-based, Saccharomyces cerevisiae; conditions: buffered at acidic or neutral pH; OD600 after 24h
Outline: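 Strain AXT3K (ena1-4, nha1 and nhx1 deletions; HygB-sensitive) carried NHX1 alleles in pDR195, selected on YNB lacking His and Ura. Cultures were grown overnight at 30°C and adjusted to OD600 0.5. Then 20 μl was inoculated into 200 μl liquid medium per well and serially diluted 10-fold. Incubation was at 30°C, with OD600 read at 24 and 48 h. Three independent transformants were tested per construct.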

yeast vacuoles = assay: Vacuolar pH of yeast by BCECF-AM; assay type: cell-based, Saccharomyces cerevisiae; conditions: n = 8
CBD = assay: Split-ubiquitin assay, interaction of pore domain with CBD; assay type: cell-based, Arabidopsis; conditions: yeast; YNB without adenine and histidine, 3 days at 28°C
Outline: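 Split-ubiquitin assay in yeast: NHX1 pore domain (residues M1–T292) was fused to Cub-PLV (pMetYCgate). The CBD (S486–G516) or the intervening loop (L453–N480) was fused to NubG (pNXgate32). KAT1 served as dimerisation positive control and CBD negative control. Double transformants were spotted on YNB with and without adenine and histidine. Expression was checked by HA/c-Myc immunoblot.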

[7] = molecular target: CML-BD peptide, synthetic peptide of the CML18-binding motif of NHX1 (residues D485 to R518) (Arabidopsis thaliana); assay: ITC
[8] = molecular target: CML-BD peptide, synthetic peptide of the CML18-binding motif of NHX1 (residues D485 to R518) (Arabidopsis thaliana); assay: ITC; remark: listed apart in the source
[9] = Far-UV circular dichroism of CML18; assay type: physicochemical
Outline: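 CML18 was decalcified by dialysis against 20 mM EGTA, then re-dialysed into EGTA-free buffer C (20 mM MES pH 6.3, 80 mM KCl, 5 mM NaCl, 2 mM DTT) or buffer D (same, with 20 mM tris pH 8.3). Far-UV CD spectra (320–202 nm) were recorded at 0.2 mg/ml, 20°C, 1.0-mm quartz cuvette, with 180 μM Ca2+ or 18 μM EGTA.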

Tryptophan = assay type: physicochemical
Outline: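 Decalcified CML18 was dialysed into buffer C (20 mM MES pH 6.3) or D (20 mM tris pH 8.3), both with 80 mM KCl, 5 mM NaCl, 2 mM DTT. Samples of 10 μl at 25 μM were loaded into UV capillaries and heated from 35 to 95°C at […]. The initial Trp emission ratio (350/330 nm) was taken at the start. For Ca2+ titrations, 20 μM EGTA was kept constant.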

NHX1 [10] = conditions: ref [15]; cited from earlier work
CML18 [11] = assay: Bimolecular fluorescence complementation, interaction with CML18; assay type: cell-based, Arabidopsis; conditions: leaves of N. benthamiana
Outline: (§2)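 Agrobacterium GV3101 carrying BiFC constructs was co-infiltrated with a p19-transformed strain into 5- to 6-week-old N. benthamiana leaves. Full-length NHX1 or NHX2 and CML18 were each fused to complementary halves of eYFP. Empty pSPYCE(M) served as negative control. The lower epidermis was imaged by confocal microscopy (515-nm laser, 60× objective) under constant imaging settings, using a YFP filter.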

NHX2 = assay: Bimolecular fluorescence complementation, interaction with NHX2; assay type: cell-based, Arabidopsis; conditions: leaves of N. benthamiana
Outline: as §2

C terminus of NHX1 = assay: Yeast two-hybrid assay, dimerization with C terminus of NHX1; assay type: cell-based, Arabidopsis; conditions: fig. S2; cytosolic C-terminal domains
NHX1 to NHX4 = assay: Yeast two-hybrid assay, CML17 with vacuolar NHX1 to NHX4; assay type: cell-based, Arabidopsis; conditions: fig. S1B
Outline: as §1

- complex formation with CML18 (CML18 [1]; pH 6.3, presence of Ca2+): high-affinity complex is formed
- helical content in solution (CML18 [2]; far-UV CD, 20°C, peptide alone): no helical content
- binding of CML18 to CBD peptide, pH dependence (CML18 [2]; far-UV CD, pH 6.3 versus 8.3): mostly favored at acidic pH
- α-helical content of the mixture with CML18 (CML18 [2]; pH 6.3, 1:1 protein:peptide, far-UV CD, relative to CML18 alone): increased α-helical content
- interaction with CML18 (CML18 [2]; pH 8.3, absence of Ca2+): no interaction is observed
- helicity of the mixture with CML18 (CML18 [2]; pH 8.3, 1:1 protein:peptide, far-UV CD): only a small increase in helicity
Molecule: DSIRGFLTRPTRTVHYYWRQFDDSFMRPVFGGR [CML-BD]
- CML-BD binding sites per CML18 monomer (CML18 [1]; pH 6.3, model fit, equal affinity): two CML-BD binding sites with equal affinity per CML18 monomer

Molecule: CMD1: the only calmodulin protein produced in S. cerevisiae
- interaction with NHX1 (Y2H) (NHX1 [3]): negative results

B1: D506N (protein, UniProt Q68KI4 1-538, looked up, variant D506N)
Sodium/hydrogen exchanger 1: MLDSLVSKLPSLSTSDHASVVALNLFVALLCACIVLGHLLEENRWMNESITALLIGLGTGVTILLISKGKSSHLLVFSEDLFFIYLLPPIIFNAGFQVKKKQFFRNFVTIMLFGAVGTIISCTIISLGVTQFFKKLDIGTFDLGDYLAIGAIFAATDSVCTLQVLNQDETPLLYSLVFGEGVVNDATSVVVFNAIQSFDLTHLNHEAAFHLLGNFLYLFLLSTLLGAATGLISAYVIKKLYFGRHSTDREVALMMLMAYLSYMLAELFDLSGILTVFFCGIVMSHYTWHNVTESSRITTKHTFATLSFLAETFIFLYVGMDALDIDKWRSVSDTPGTSIAVSSILMGLVMVGRAAFVFPLSFLSNLAKKNQSEKINFNMQVVIWWSGLMRGAVSMALAYNKFTRAGHTDVRGNAIMITSTITVCLFSTVVFGMLTKPLISYLLPHQNATTSMLSDDNTPKSIHIPLLDQDSFIEPSGNHNVPRPDSIRGFLTRPTRTVHYYWRQFNDSFMRPVFGGRGFVPFVPGSPTERNPPDLSKA
- interaction with CML18 (Y2H) (CML18 [4]): lost the ability to bind CML18
- HygB resistance / protein activity in AXT3K (AXT3K strain [5]; YPD + HygB (50 μg/ml), 30°C): inactive; also recorded: unable to suppress the sensitivity of the nhx1 mutant to HygB
- HygB resistance / protein activity in AXT3K (AXT3K strain [5]; in combination with H499L): inactive
- activity irrespective of pH of growth media (AXT3K strain [6]): inactive
- vacuolar pH (pHvac) (yeast vacuoles): overly acidic

B2: pore domain (TM1 to TM9): pore domain of NHX1 (residues M1 to T292) fused to Cub-PLV (protein)
chain: MLDSLVSKLPSLSTSDHASVVALNLFVALLCACIVLGHLLEENRWMNESITALLIGLGTGVTILLISKGKSSHLLVFSEDLFFIYLLPPIIFNAGFQVKKKQFFRNFVTIMLFGAVGTIISCTIISLGVTQFFKKLDIGTFDLGDYLAIGAIFAATDSVCTLQVLNQDETPLLYSLVFGEGVVNDATSVVVFNAIQSFDLTHLNHEAAFHLLGNFLYLFLLSTLLGAATGLISAYVIKKLYFGRHSTDREVALMMLMAYLSYMLAELFDLSGILTVFFCGIVMSHYTWHNVT
modifications: left off: Cub-PLV, end not stated, kept
- interaction with CBD (split-ubiquitin) (CBD): confirmed

- Kd [7]: 2210 nM
- Kd [8]: 3020 nM
- stoichiometry N (CML-BD binding sites per CML18 monomer) [8]: 2
B3: CML18, recombinant, purified (natural protein)
chain: T1 sequence (Q9M8U1 1-165)

B4: CML18-D161N (protein, UniProt Q9M8U1 1-165, looked up, variant D161N)
Probable calcium-binding …: T1 sequence (Q9M8U1 1-165) with D161N
- far-UV CD spectrum compared with WT at pH 6.3 ([9]; fig. S6): nearly identical to that of the WT protein at pH 6.3
- 350-nm/330-nm emission ratio, pH dependence (Tryptophan; pH 6.3 and 8.3): remained constant regardless of pH

B5: CML18: calmodulin-like protein of Arabidopsis, At3g03000 (protein)
chain: T1 sequence (Q9M8U1 1-165)
modifications: left off: cYFP (C-terminal half of YFP), C-terminal, kept
- CD spectrum change upon addition of Ca2+ or EGTA ([9]; 180 μM Ca2+ or 18 μM EGTA, pH 6.3 and 8.3): no noticeable changes in the spectrum
- CD peak at 222 nm ([9]; pH 6.3 compared to pH 8.3, 0.2 mg/ml, 20°C): clear increase of the peak at 222 nm at pH 6.3 compared to pH 8.3
- W164 fluorescence red shift (Tryptophan; pH 6.3 versus pH 8.3, 350/330 nm, 25 μM CML18): remarkable red shift
- effect on K+/H+ and Na+/H+ exchange rates of NHX1 (NHX1 [10]): inhibition
- effect on K+/H+ transport by NHX1 (NHX1 [10]): inhibit

B6: NHX1: vacuolar K+/H+ exchanger of Arabidopsis; C-terminal T435 to A538 in Y2H (protein, UniProt Q68KI4 435-538, looked up, fragment)
chain: TKPLISYLLPHQNATTSMLSDDNTPKSIHIPLLDQDSFIEPSGNHNVPRPDSIRGFLTRPTRTVHYYWRQFDDSFMRPVFGGRGFVPFVPGSPTERNPPDLSKA
- interaction with CML18 (Y2H) (CML18 [4]): strongly; also recorded: CML18 binding was confirmed
- HygB resistance / protein activity in AXT3K (AXT3K strain [5]; YPD + HygB (50 μg/ml), 30°C): suppressed the HygB sensitivity
- interaction with CML18 (BiFC) (CML18 [11]): interacted with CML18
- interaction with NHX2 (BiFC) (NHX2): interacted with NHX2-cYFP
- homodimerization / heterodimerization (Y2H) (C terminus of NHX1): positive results

B7: CML17: calmodulin-like protein of Arabidopsis, At1g32250 (protein)
chain: MSHKVSKKLDEEQINELREIFRSFDRNKDGSLTQLELGSLLRALGVKPSPDQFETLIDKADTKSNGLVEFPEFVALVSPELLSPAKRTTPYTEEQLLRLFRIFDTDGNGFITAAELAHSMAKLGHALTVAELTGMIKEADSDGDGRINFQEFAKAINSAAFDDIWG
modifications: left off: Gal4 activation domain (vector pGADT7), end not stated, kept
- interaction with vacuolar NHX1 to NHX4 (Y2H) (NHX1 to NHX4): failed to demonstrate interaction
